Data reported in ChEMBL document CHEMBL1147157, “Virtual screening for novel openers of pancreatic K(ATP) channels” (J Med Chem, 2007).
pEC50, pIC50: −log10 of the molar value.

How the values were obtained:
[1] = target: Sulfonylurea receptor 1, Kir6.2 (Homo sapiens, UniProt Q09428+Q14654); assay: Activity at Kir6.2/SUR1 KATP channels expressed in HEK293 cells assessed as repolarization of tolbutamide-induced membrane depolarization; assay type: cell-based
[2] = target: Sulfonylurea receptor 1, Kir6.2 (Homo sapiens) (UniProt Q14654+Q09428); assay: Activity at Kir6.2/SUR1 KATP channels expressed in HEK293 cells assessed as repolarization of tolbutamide-induced membrane depolarization relative to BPDZ73; assay type: cell-based
Outline: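 HEK 293 cells stably expressing human Kir6.2/SUR1, seeded on poly(lysine)-coated plates, cultured 2 days. Membrane-potential fluorescent dye (ex 490/em 550 nm) in loading buffer/HBSS with 10 µM tolbutamide, 34 °C; fluorescence read before and 5-10 min after compound.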

[3] = Inhibition of insulin release from rat INS-1E cells

Chain of Sulfonylurea receptor 1, Kir6.2 (Q14654 whole entry): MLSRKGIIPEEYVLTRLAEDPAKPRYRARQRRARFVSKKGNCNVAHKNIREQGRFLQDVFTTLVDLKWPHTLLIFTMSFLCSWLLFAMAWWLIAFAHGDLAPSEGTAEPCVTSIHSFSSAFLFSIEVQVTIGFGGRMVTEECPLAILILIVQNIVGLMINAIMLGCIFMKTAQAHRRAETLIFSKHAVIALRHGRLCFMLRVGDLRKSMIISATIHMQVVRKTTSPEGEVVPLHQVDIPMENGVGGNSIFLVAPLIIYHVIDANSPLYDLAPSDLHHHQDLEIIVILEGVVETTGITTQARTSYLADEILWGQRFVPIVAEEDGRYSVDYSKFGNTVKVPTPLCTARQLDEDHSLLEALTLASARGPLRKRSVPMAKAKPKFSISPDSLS
Chain of Sulfonylurea receptor 1, Kir6.2 (Q09428 whole entry): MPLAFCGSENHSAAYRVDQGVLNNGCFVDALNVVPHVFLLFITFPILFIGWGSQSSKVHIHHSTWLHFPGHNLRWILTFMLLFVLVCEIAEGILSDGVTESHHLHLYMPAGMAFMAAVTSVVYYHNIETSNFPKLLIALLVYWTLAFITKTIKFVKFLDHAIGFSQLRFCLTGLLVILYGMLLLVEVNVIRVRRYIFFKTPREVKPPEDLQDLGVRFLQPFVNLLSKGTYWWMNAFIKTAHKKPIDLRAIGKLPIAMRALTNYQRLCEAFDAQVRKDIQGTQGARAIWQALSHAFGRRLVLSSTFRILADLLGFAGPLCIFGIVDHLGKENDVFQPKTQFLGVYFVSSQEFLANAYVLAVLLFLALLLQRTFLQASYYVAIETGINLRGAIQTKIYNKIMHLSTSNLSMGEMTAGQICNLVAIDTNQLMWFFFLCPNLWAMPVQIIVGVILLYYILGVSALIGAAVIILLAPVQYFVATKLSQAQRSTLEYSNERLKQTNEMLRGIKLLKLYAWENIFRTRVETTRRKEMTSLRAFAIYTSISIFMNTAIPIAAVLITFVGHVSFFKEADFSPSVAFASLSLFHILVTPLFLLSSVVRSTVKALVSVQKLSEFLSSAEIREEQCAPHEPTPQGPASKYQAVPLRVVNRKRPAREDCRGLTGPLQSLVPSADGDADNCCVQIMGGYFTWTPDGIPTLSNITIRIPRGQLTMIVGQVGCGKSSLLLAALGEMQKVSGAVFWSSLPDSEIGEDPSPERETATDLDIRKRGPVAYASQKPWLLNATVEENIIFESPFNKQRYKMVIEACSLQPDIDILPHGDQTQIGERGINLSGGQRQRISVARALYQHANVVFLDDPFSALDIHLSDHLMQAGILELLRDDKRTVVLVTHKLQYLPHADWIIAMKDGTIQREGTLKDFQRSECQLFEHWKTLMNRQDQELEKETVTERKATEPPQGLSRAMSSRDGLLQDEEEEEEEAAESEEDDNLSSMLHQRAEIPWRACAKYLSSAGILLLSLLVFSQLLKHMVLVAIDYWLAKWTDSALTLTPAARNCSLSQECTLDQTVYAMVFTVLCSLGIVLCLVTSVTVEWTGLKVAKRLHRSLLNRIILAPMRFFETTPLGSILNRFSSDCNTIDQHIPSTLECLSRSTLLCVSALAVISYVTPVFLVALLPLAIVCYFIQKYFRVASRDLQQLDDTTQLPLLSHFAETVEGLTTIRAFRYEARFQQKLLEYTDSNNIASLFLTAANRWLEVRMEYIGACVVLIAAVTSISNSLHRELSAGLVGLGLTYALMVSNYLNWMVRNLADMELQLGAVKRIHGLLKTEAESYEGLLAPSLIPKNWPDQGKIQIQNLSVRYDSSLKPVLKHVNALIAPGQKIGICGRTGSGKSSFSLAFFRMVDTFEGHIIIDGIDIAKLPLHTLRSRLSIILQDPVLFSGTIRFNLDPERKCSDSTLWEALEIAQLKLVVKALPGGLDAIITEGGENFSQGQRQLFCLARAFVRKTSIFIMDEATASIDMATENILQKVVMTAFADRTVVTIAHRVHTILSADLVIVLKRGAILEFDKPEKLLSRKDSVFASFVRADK

pEC50 [3] | SMILES | pEC50 [1] | Emax [2] [%] | pIC50 [3]
 | NC(=O)c1ccccc1NS(=O)(=O)c1ccc(Cl)cc1 | < 4.52 | 47 | 
 | CC(C)NC1=NS(=O)(=O)c2cc(Cl)ccc2N1 | 6.60 | 100 | 6.03
4.69 | CC1=Nc2ccc(Cl)cc2S(=O)(=O)N1 [DIAZOXIDE] |  |  | 
 | CC(=O)Nc1nc2ccccc2n1CCN1CCCC1 | < 4.52 | 55 | 
 | OCCn1c(-c2ccc(F)cc2)cs/c1=N\c1ccc(F)cc1 | 4.68 | 105 | 4.74
 | N#Cc1c(-c2ccccc2)c(-c2ccccc2)n[nH]c1=O | < 4.52 | 55 | 
 | O=C(Nc1nccs1)c1c(O)c2cc(Cl)ccc2oc1=O | < 4.52 | 171 | 4.25
 | O=c1[nH]cnc2ncc(-c3ccccc3)nc12 | < 4.52 | 84 | 
 | COc1ccc2nc(C(F)(F)F)c(C#N)c(N)c2c1 | 4.82 | 160 | 4.60
 | COc1ccc2[nH]c(N3CCCCC3)nc2c1 | < 4.52 | 52 | 
